Data: article PMC6207247 (Clinical Pharmacology : Advances and Applications, 2018)
“Also recorded” adds a separate entry of the source.

How the values were obtained:
[1] = Single-dose pharmacokinetics of apixaban in plasma and urine; format: in vivo, human; conditions: for dose proportionality of exposure: Japanese and Caucasian; for CL renal / half-life: male, human, oral; for CL renal: plasma and urine, renal clearance; for half-life: plasma
[2] = system: clotting time (INR); experiment: International normalized ratio; format: in vivo, human; conditions: 50 mg dose, Japanese and Caucasian
[3] = system: clotting time (aPTT); experiment: Activated partial thromboplastin time; format: in vivo, human; conditions: 50 mg dose
[4] = system: clotting time (mPT); experiment: Modified prothrombin time; format: in vivo, human; conditions: 50 mg single dose, Japanese and Caucasian
[5] = system: thrombin generation; experiment: Ex vivo thrombin generation; format: in vivo, human; conditions: after apixaban administration, greatest change
Outline: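 For thrombin generation, the same dosing design applied, with platelet-poor plasma (double centrifugation, 2,500 g, 4°C) sampled 3, 6, 12 and 24 h postdose. Thrombin over time came from cleavage of a slow-reacting fluorogenic substrate against a paired calibration sample. Lag time, time to peak, peak thrombin and endogenous thrombin potential were derived from the curve and summarised as % change from baseline by group, dose and time.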

[6] = system: clotting times and thrombin generation; experiment: Time course of pharmacodynamic measures; format: in vivo, human
[7] = Safety and tolerability assessment; format: in vivo, human; conditions: for bleeding time: same subject
Outline: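 Subjects stayed in clinic ≥72 h per period and avoided alcohol, grapefruit, caffeine and fecal-occult-interfering foods up to Day 4. Safety was assessed by adverse-event review (MedDRA v8.1, by organ class, ethnic group and dose), vital signs, ECGs, physical exams, serum chemistry, liver function, blood counts, urinalysis, fecal occult blood and template-device bleeding time.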

[8] = patients with atrial fibrillation, population PK; cited from earlier work

Question: For `COc1ccc(-n2nc(C(N)=O)c3c2C(=O)N(c2ccc(N4CCCCC4=O)cc2)CC3)cc1` [apixaban, 1-(4-methoxyphenyl)-7-oxo-6-(4-(2-oxopiperidin-1-yl)phenyl)-4,5,6,7-tetrahydro-1H-pyrazolo[3,4-c]pyridine-3-carboxamide], which “AUC values lower in Japanese than in Caucasian subjects” value ([1]; 50 mg dose) is on record?
Answer: 20%–22%

Question: What about the “dose proportionality of exposure” value ([1]; 2.5–10 mg dose range) of the same compound?
Answer: increased the dose proportionally up to 10 mg; also recorded: increased in proportion to dose

Question: And the “point estimates and 95% CIs for dose proportionality parameter b” value ([1]; Cmax and AUC, both Japanese and Caucasian subjects, 2.5–50 mg)?
Answer: < 1

Question: What about the “dose proportionality of exposure” value ([1]; across the 2.5–50 mg dose range) of the same compound?
Answer: less than proportional to dose

Question: What about the CL renal ([1]; Caucasian subjects, across doses) of the same compound?
Answer: 13.3 mL/min

Question: And the CL renal ([1]; Japanese subjects, across doses)?
Answer: 18.3 mL/min

Question: And the half-life ([1]; mean T1/2 values across doses, Caucasian subjects, 2.5–50 mg)?
Answer: 8.9 to 16.1 h

Question: What about the half-life ([1]; mean T1/2 values across doses, Japanese subjects, 2.5–50 mg) of the same compound?
Answer: 6.1 to 8.5 h

Question: What about the half-life ([1]; mean half-life, Caucasian subjects, across doses) of the same compound?
Answer: ~13 h

Question: And the half-life ([1]; mean half-life, Japanese subjects, across doses)?
Answer: ~8 h

Question: And the “INR, increase from baseline” value [2]?
Answer: 50%–64%

Question: And the “aPTT, mean maximum increase from baseline” value [3]?
Answer: ~ 25%

Question: And the “mPT, mean maximum increase from baseline” value [4]?
Answer: 226%–229%

Question: And the “ETP, decrease from baseline” value [5]?
Answer: 49%

Question: What about the “LAG, increase from baseline (up to)” value [5] of the same compound?
Answer: approximately 178%

Question: What about the “PEAK, decrease from baseline” value [5] of the same compound?
Answer: 86%

Question: What about the “TTP, increase from baseline (up to)” value [5] of the same compound?
Answer: ~142%

Question: What about the “duration of pharmacodynamic effects” value ([6]; 25 and 50 mg dose panels) of the same compound?
Answer: > 24 h

Question: What about the “time for which changes in TG parameters and mPT were evident” value ([6]; after apixaban administration) of the same compound?
Answer: ≥ 12 h

Question: And the “time until changes in pharmacodynamic measures were evident” value ([6]; after apixaban administration, Japanese and Caucasian)?
Answer: ≤ 30 min

Question: And the “time to nearing baseline values of pharmacodynamic measures” value ([6]; doses ≤10 mg)?
Answer: 12 to 24 h

Question: And the “time of peak values of pharmacodynamic measures” value ([6]; postdose)?
Answer: approximately 3 h

Question: What about the “headache, number of subjects” value ([7]; Caucasian subjects who received apixaban) of the same compound?
Answer: five

Question: And the “subjects reporting AEs” value ([7]; Caucasian subjects who received apixaban (11))?
Answer: 91.7%

Question: What about the “subjects reporting AEs” value ([7]; Japanese subjects who received apixaban (five)) of the same compound?
Answer: 41.7%

Question: And the “intensity of reported AEs” value ([7]; all reported AEs)?
Answer: mild or moderate

Question: And the safety and tolerability ([7]; ascending single oral doses 2.5–50 mg, Japanese and Caucasian healthy subjects)?
Answer: safe and well tolerated

Question: And the “changes in vital signs or ECGs” value ([7]; either group)?
Answer: no clinically relevant changes

Question: What about the bleeding time ([7]; 3.5 h after the 50 mg dose) of the same compound?
Answer: 30 min

Question: What about the bleeding time ([7]; by 12 h after the 50 mg dose) of the same compound?
Answer: 9 min

Question: What about the “total number of AEs reported” value ([7]; subjects who received apixaban (12 Japanese, 12 Caucasian)) of the same compound?
Answer: 32

Question: And the “serious AEs or discontinuations due to AEs” value ([7]; whole study)?
Answer: no serious AEs or discontinuations due to AEs

Question: What about the “apixaban clearance lower in Japanese patients compared to the overall population” value [8] of the same compound?
Answer: 15%

Question: What about the “higher exposure corresponding to the lower clearance in Japanese patients” value [8] of the same compound?
Answer: 18%
